≈ marks a conversion by molar mass, not a printed value.
These molecules were tested on Trypanosoma brucei (assay: Antitrypanosomal activity against Trypanosoma brucei). Conditions: not given.
Assay type: functional, organism-based
In short: (§1)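 T. brucei brucei strain 221 cultured in complete HMI-9 with 10% FBS, 10% Serum Plus and penicillin/streptomycin; seeded at 1×10^5 per mL and exposed to test samples delivered in 10% DMSO for 48 h at 37 °C, 5% CO2. Vehicle wells served as 0% inhibition and 1 mM thimerosal stock as 100%. Viability read as ATP bioluminescence after CellTiter-Glo lysis.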
`C=C1CCC[C@@H]2[C@@H](CC[C@@]3(C)CC[C@H]([C@H](C)C(=O)O)OO3)[C@H](C)CC[C@@]12C` [SIGMOSCEPTRELLIN B] showed an IC50 of 0.2 µg/mL (≈ 0.528 µM).
With `ClCCl` [METHYLENE CHLORIDE] the IC50 was 0.3 µg/mL.

These molecules were tested on Trypanosoma brucei brucei (assay: Antitrypanosomal activity against Trypanosoma brucei brucei 221 after 48 hrs). Conditions: Trypanosoma brucei, 221, 48 h.
Assay type: functional, organism-based
In short: as §1
With `COC(=O)[C@H](C)[C@@H]1CC[C@@](C)(CC/C=C(\C)CCC(=O)C(C)(C)CCCC(C)=O)OO1` the IC50 was 3 µg/mL (≈ 6.84 µM).
`CC(=O)CCCC(C)(C)C(=O)CC/C(C)=C/CC[C@]1(C)CC[C@H]([C@@H](C)C(=O)O)OO1` [(+)-MUQUBILONE B] showed an IC50 of 2 µg/mL (≈ 4.71 µM).
With `C=C1CCCC(C)(C)C1CC[C@]1(C)CC[C@@H]([C@@H](C)C(=O)OC)OO1` (stereo partly specified) the IC50 was 2 µg/mL (≈ 5.91 µM).
`C=C1CCC[C@@H]2[C@@](C)(CC[C@]3(C)CC[C@H]([C@@H](C)C(=O)O)OO3)[C@H](C)CC[C@@]12C` was tested, and the IC50 was 1 µg/mL (≈ 2.55 µM).
In the case of `COC(=O)[C@H](C)[C@H](O)CC[C@](C)(O)CCCC(C)CCC(=O)C(C)(C)CCCC(C)=O` (stereo partly specified), the IC50 is reported as greater than 25 µg/mL.
`C=C1CCC[C@@H]2[C@@H](CC[C@@]3(C)CC[C@H]([C@H](C)C(=O)O)OO3)[C@H](C)CC[C@@]12C` [SIGMOSCEPTRELLIN B] was tested, and the IC50 was 0.2 µg/mL (≈ 0.528 µM).
`C=C1CCC[C@@H]2[C@@](C)(CC[C@]3(C)CC[C@H]([C@@H](C)C(=O)OC)OO3)[C@H](C)CC[C@@]12C` was tested, and the IC50 was 2 µg/mL (≈ 4.92 µM).
Work on `CC1=C(CC/C(C)=C/CC[C@]2(C)CC[C@H]([C@@H](C)C(=O)O)OO2)C(C)(C)CCC1` yielded an IC50 of 0.9 µg/mL (≈ 2.29 µM).
Molecule `COC(=O)[C@H](C)[C@H]1CC[C@@](C)(CC/C=C(\C)CCC(=O)C(C)(C)CCCC(C)=O)OO1` has an IC50 of 5 µg/mL (≈ 11.4 µM).

Each molecule was assayed on Trypanosoma brucei rhodesiense (assay: Antitrypanosomal activity against Trypanosoma brucei rhodesiense STIB 900). Conditions: not given.
Assay type: functional, organism-based
In the case of `CC(C)(N)CNC(=O)C[C@H]1CC[C@]2(CC1)OO[C@]1(O2)C2CC3CC(C2)CC1C3` [OZ277], the IC50 is reported as 0.6 µg/mL (≈ 1.53 µM).
`C[C@@H]1CC[C@H]2[C@@H](C)C(=O)O[C@@H]3O[C@@]4(C)CC[C@@H]1[C@]32OO4` [ARTEMISININ] was tested, and the IC50 was 25 µg/mL (≈ 88.5 µM).
With `CC(C)(N)CNC(=O)CC1CC[C@]2(CC1)OC[C@]1(O2)C2CC3CC(C2)CC1C3` (stereo partly specified) the IC50 was 0.9 µg/mL (≈ 2.3 µM).

Each molecule was assayed on Trypanosoma brucei rhodesiense (assay: Antitrypanosomal activity against Trypanosoma brucei rhodesiense trypomastigotes after 72 hrs). Conditions: not given.
Assay type: functional, organism-based
Molecule `N=C(N)c1ccc(OCCCCCOc2ccc(C(=N)N)cc2)cc1` [PENTAMIDINE] has an IC50 of 0.4 µg/mL (≈ 1.17 µM).
Molecule `C[C@@H]1CC[C@H]2[C@@H](C)C(=O)O[C@@H]3O[C@@]4(C)CC[C@@H]1[C@]32OO4` [ARTEMISININ] has an IC50 of 6 µg/mL (≈ 21.3 µM).

— ChEMBL document CHEMBL1152329, “The marine sponge Diacarnus bismarckensis as a source of peroxiterpene inhibitors of Trypanosoma brucei, the causative agent of sleeping sickness” (J Nat Prod, 2009)
